Screening results from PubChem BioAssay.
An excerpt weighted towards active compounds, which were near 3.6% of everything screened.
PAFAH2 FP inh: inhibitors of human PAFAH2; recombinant PAFAH2, FP-rhodamine activity probe, fluorescence polarization; AID 492956; inhibition, % at 3.39 µM; actives 0.99% (n = 340,000);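 active = inhibition above the mean over all tested compounds plus 3 SD, cut at about 30% in these data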;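 also: inhibitors block probe labeling of enzyme so polarization drops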
PAFAH1B3 inh: inhibitors of human PAFAH1B3; Q15102; recombinant PAFAH1B3, FP-rhodamine probe, fluorescence polarization; inhibition, % at 3.39 µM; actives 0.28% (n = 340,000); AID 492972;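 active = inhibition above the screen-wide average of all tested compounds plus 3 SD, cut at about 25% in these data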
Target sequence (Q15102 whole entry, looked up): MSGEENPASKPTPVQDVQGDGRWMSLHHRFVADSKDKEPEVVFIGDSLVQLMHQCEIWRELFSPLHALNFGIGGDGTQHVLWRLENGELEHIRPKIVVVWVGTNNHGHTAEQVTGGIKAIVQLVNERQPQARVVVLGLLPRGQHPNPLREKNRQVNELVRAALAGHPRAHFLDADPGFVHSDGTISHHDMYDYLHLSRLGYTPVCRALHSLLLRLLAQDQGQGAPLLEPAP
PAFAH1B2 inh: inhibitors of human PAFAH1B2. inhibition, % at 3.39 µM. recombinant PAFAH1B2, FP-rhodamine activity probe, fluorescence polarization. actives 1.2% (n = 340,000). AID 492953. P68402;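 active = inhibition above the mean of all tested compounds plus 3 SD, cut at about 24% in these data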
Target sequence (P68402 whole entry, looked up): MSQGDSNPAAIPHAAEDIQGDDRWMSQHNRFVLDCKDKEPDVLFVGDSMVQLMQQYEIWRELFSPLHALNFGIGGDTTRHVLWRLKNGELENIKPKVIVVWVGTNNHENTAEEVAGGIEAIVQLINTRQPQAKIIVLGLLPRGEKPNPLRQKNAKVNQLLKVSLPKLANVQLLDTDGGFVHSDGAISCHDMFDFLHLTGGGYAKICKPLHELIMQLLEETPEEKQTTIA
pPAFAH inh: inhibitors of human plasma PAF acetylhydrolase (pPAFAH); actives 1.5% (n = 330,000); inhibition, % at 3.39 µM; recombinant pPAFAH, FP-rhodamine probe fluorescence polarization;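 active = inhibition above the mean inhibition across the screen plus 3 SD, cut at about 25% in these data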;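 also: inhibitors block binding of the rhodamine activity-based probe so polarization drops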
VIM-2 inhibitor: blocks Pseudomonas aeruginosa VIM-2 metallo-beta-lactamase. actives 0.89% (n = 290,000). AID 1527. inhibition, % at 5.6 µM. purified VIM-2, nitrocefin hydrolysis, epi-absorbance fluorescence;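 active = inhibition above the mean of all tested compounds plus 3 SD, cutoff set per screening run, cut at about 7.5% in these data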;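 also: red hydrolysis product quenches plate fluorescence so inhibitors raise well fluorescence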
IMP-1 inh-1: inhibitors of Pseudomonas aeruginosa IMP-1 metallo-beta-lactamase | actives 0.45% (n = 290,000) | inhibition, % at 5.6 µM | purified IMP-1, nitrocefin hydrolysis, epi-absorbance fluorescence;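 active = inhibition above the mean plus 3 SD of all compounds in the same screening run, cut at about 4.5% in these data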
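System: Purified IMP-1 | Read-out basis: Percent enzyme inhibition | Controls: IMP-1 with DMSO as 0%, enzyme-free DMSO as 100% | Replicates: One well per compound | Doses: 5.6 µM nominal single concentration | Detection: Epi-absorbance fluorescence, 480 nm excitation, 530 nm emission | Incubation: 25 °C, 15 min preincubation, 25 min reaction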
IMP-1 inh-2: blocks IMP-1 metallo-beta-lactamase in VIM-2 selectivity screen | shares compounds with VIM-2 inhibitor | purified IMP-1, nitrocefin hydrolysis, epi-absorbance fluorescence | inhibition, % at 5.6 µM | 1,300 tested, under 10 active | AID 1856; call rule not given here
VIM-2 FRET inh: counter-screen for VIM-2 inhibitors: epi-absorbance artifacts via FRET | shares compounds with VIM-2 inhibitor | purified VIM-2, CCF2 FRET substrate hydrolysis | inhibition, % at 5.6 µM | actives 23% (n = 1,300);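 active = inhibition above the mean of all tested compounds plus 3 SD, cut at about 19% in these data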
TEM-1 counter: selectivity counter-screen for VIM-2 inhibitors: E. coli TEM-1 inhibitors; shares compounds with VIM-2 inhibitor; Purified TEM-1, nitrocefin hydrolysis, epi-absorbance fluorescence; inhibition, % at 5.6 µM; actives 3% (n = 1,300);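 active = inhibition above that campaign's mean inhibition plus 3 SD, cut at about 0.46% in these data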
Target sequence (P62593 whole entry, looked up): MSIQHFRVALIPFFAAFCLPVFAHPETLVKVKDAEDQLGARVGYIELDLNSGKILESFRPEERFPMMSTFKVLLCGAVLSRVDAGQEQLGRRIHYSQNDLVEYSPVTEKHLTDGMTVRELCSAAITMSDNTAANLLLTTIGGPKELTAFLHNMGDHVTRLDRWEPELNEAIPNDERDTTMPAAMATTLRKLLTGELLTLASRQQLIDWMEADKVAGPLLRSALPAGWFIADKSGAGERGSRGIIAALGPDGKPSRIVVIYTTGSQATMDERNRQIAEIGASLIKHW
VIM-2 confirm 2: confirmation of P. aeruginosa VIM-2 metallo-beta-lactamase inhibitors | actives 96% (n = 1,300) | shares compounds with VIM-2 inhibitor | inhibition, % at 5.6 µM | purified VIM-2, nitrocefin hydrolysis, epi-absorbance;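 active = inhibition of the VIM-2 beta-lactamase enzyme above about 11% from the earlier first-round screen, limit read from the data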
Large screens that a line does not name were inactive (follow-up assays come after a bar, where shown).

Cc1cc(NCCOCCO)n2c(nc3ccccc32)c1C#N	VIM-2 inhibitor 33 | IMP-1 inh-2 inactive | VIM-2 FRET inh inactive | TEM-1 counter inactive | VIM-2 confirm 2 50
CCN(CC)CCNc1ccc(CO)c2sc3ccccc3c(=O)c12	VIM-2 inhibitor 24 | IMP-1 inh-2 inactive | VIM-2 FRET inh inactive | TEM-1 counter inactive | VIM-2 confirm 2 35
Clc1ccc2nc(N3CCNCC3)nc(-c3ccccc3)c2c1	VIM-2 inhibitor 12 | IMP-1 inh-2 inactive | VIM-2 FRET inh inactive | TEM-1 counter inactive | VIM-2 confirm 2 17
c1ccc(N2CCN(c3nc(-c4ccccn4)nc4ccccc34)CC2)cc1	VIM-2 inhibitor 42 | IMP-1 inh-2 inactive | VIM-2 FRET inh inactive | TEM-1 counter inactive | VIM-2 confirm 2 64
CCSc1nncn1/N=C/c1ccc(OC)c(OC)c1	VIM-2 inhibitor 24 | IMP-1 inh-2 inactive | VIM-2 FRET inh inactive | TEM-1 counter inactive | VIM-2 confirm 2 41
Cc1nc(-c2cccc(S(=O)(=O)N3CCCCC3)c2)cs1	none
Cc1ccc(CNC(=O)CC(C)S(=O)(=O)c2ccc3c(c2)NC(=O)CS3)o1 (configuration not stated)	none
COc1ccc(Nc2cc(C)nc3nc(C)nn23)cc1Cl	VIM-2 inhibitor 18.6 | IMP-1 inh-2 inactive | VIM-2 FRET inh inactive | TEM-1 counter inactive | VIM-2 confirm 2 29.1
COc1cc(Nc2cc(C)nc3nc(C)nn23)cc(OC)c1OC	VIM-2 inhibitor 12.7 | IMP-1 inh-2 inactive | VIM-2 FRET inh inactive | TEM-1 counter inactive | VIM-2 confirm 2 32.9
COc1cc2c(cc1Cl)/C(=C\CCN(C)C)c1ccccc1S2	none
COc1cc(/C=N/N2CCN(Cc3ccc(C)cc3)CC2)cc(OC)c1O	VIM-2 inhibitor 22 | IMP-1 inh-2 inactive | VIM-2 FRET inh inactive | TEM-1 counter inactive | VIM-2 confirm 2 32
CC(C(=O)O)c1cccc(C(=O)c2ccccc2)c1 (configuration not stated)	VIM-2 inhibitor 18 | IMP-1 inh-2 inactive | VIM-2 FRET inh 52 | TEM-1 counter inactive | VIM-2 confirm 2 34
CCNC(=O)COc1ccc(OCc2ccccc2)cc1	none
CCN(CC)CCNC(=O)c1cc2c(-c3cccc(OC)c3)nn(C)c2s1	VIM-2 inhibitor 14 | IMP-1 inh-2 inactive | VIM-2 FRET inh inactive | TEM-1 counter inactive | VIM-2 confirm 2 23
Cc1ccc(S(=O)(=O)NCC2CCC(C(=O)NCCCN3CCCC3=O)CC2)cc1 (configuration not stated)	none
CCCCNc1cc(C(=O)O)cc(S(N)(=O)=O)c1Oc1ccccc1	none
CN1CCN(c2ccc(NC(=O)c3ccc(-c4ccc(Cl)cc4)o3)cc2)CC1	VIM-2 inhibitor 28.3 | IMP-1 inh-2 inactive | VIM-2 FRET inh inactive | TEM-1 counter inactive | VIM-2 confirm 2 41.8
O=C(O)c1cc2ccc3ccccc3c2[nH]1	VIM-2 inhibitor 14 | IMP-1 inh-2 inactive | VIM-2 FRET inh 18 | TEM-1 counter inactive | VIM-2 confirm 2 16
COc1ccc(CC(C)NCC(O)c2ccc(O)c(NC=O)c2)cc1 (configuration not stated)	none (no result: pPAFAH inh, VIM-2 inhibitor, IMP-1 inh-1)
CS(=O)(=O)N(CC(=O)N1CCN(Cc2ccccc2)CC1)c1ccccc1Br	none
CC(=C/C(=O)O)/C=C/c1ccc([N+](=O)[O-])cc1	VIM-2 inhibitor 14 | IMP-1 inh-2 inactive | VIM-2 FRET inh inactive | TEM-1 counter inactive | VIM-2 confirm 2 inactive
C=CC[C@H](CC(=O)OC(C)(C)C)C(=O)OC[C@@H]1CCCN1C(=O)[C@@H](CC=C)CC(=O)N[C@H](CO)Cc1ccccc1	none (no result: VIM-2 inhibitor, IMP-1 inh-1)
CCOc1ccc(Nc2cc(C)c3ccccc3n2)cc1	none
Cc1ccc(-c2nn3c(C)nnc3c3ccccc23)cc1S(=O)(=O)N1CCN(CCO)CC1	VIM-2 inhibitor 61 | IMP-1 inh-2 inactive | VIM-2 FRET inh inactive | TEM-1 counter inactive | VIM-2 confirm 2 73
O=C(CSc1nnc(NC(=O)c2c(F)cccc2F)s1)NCc1ccccc1	VIM-2 inhibitor 33 | IMP-1 inh-2 inactive | VIM-2 FRET inh 56 | TEM-1 counter inactive | VIM-2 confirm 2 38
COc1ccccc1NC(=S)NCCSc1ccc(Cl)cc1	none
CN1CCN(c2ccc(NC(=O)c3sc4ccccc4c3Cl)cc2)CC1	VIM-2 inhibitor 21.9 | IMP-1 inh-2 inactive | VIM-2 FRET inh inactive | TEM-1 counter inactive | VIM-2 confirm 2 51.3
COc1ccc(/C=C2\SC(=S)N(CCCC(=O)N3CCN(C)CC3)C2=O)cc1	VIM-2 inhibitor 15 | IMP-1 inh-2 inactive | VIM-2 FRET inh inactive | TEM-1 counter inactive | VIM-2 confirm 2 27
CSc1nnc2c3cc(F)ccc3n(C)c2n1	VIM-2 inhibitor 13.8 | IMP-1 inh-2 inactive | VIM-2 FRET inh inactive | TEM-1 counter inactive | VIM-2 confirm 2 24.3
CN1CCN(c2ccc(NC(=O)c3ccc(-c4cccc([N+](=O)[O-])c4)o3)cc2)CC1	VIM-2 inhibitor 42.3 | IMP-1 inh-2 inactive | VIM-2 FRET inh inactive | TEM-1 counter inactive | VIM-2 confirm 2 64.0
Cc1cccn2c(=O)c3cc(C(=O)NC4CCCC4)n(C)c3nc12	VIM-2 inhibitor 14.2 | IMP-1 inh-2 inactive | VIM-2 FRET inh inactive | TEM-1 counter inactive | VIM-2 confirm 2 21.6
COC(=O)c1[nH]c2ccc(C)cc2c1NC(=O)CCN1CCN(C2CCCCC2)CC1	none (no result: PAFAH2 FP inh, PAFAH1B3 inh, PAFAH1B2 inh, pPAFAH inh)
CSc1ccccc1NC(=O)C(C)N(C)CC(=O)N1CCN(Cc2ccccc2)CC1 (configuration not stated)	none (no result: pPAFAH inh, VIM-2 inhibitor, IMP-1 inh-1)
O=C(Cc1cccc2ccccc12)NN1C(=O)CSC1=S	none
Cc1[nH]n(C(N)=S)c(=O)c1N=Nc1cccc(Cl)c1	none
COc1cc(C(=O)NC(=S)Nc2ccc([N+](=O)[O-])cc2C)cc(OC)c1OC	none
COc1ccc(CC(=O)OCC(=O)Nc2cc(S(=O)(=O)N3CCOCC3)ccc2N2CCCC2)cc1	none
COCC(=O)N1CCC(Oc2ccc(C(=O)N3CCN(C)C[C@@H]3C(C)C)cc2)CC1	none (no result: pPAFAH inh)
O=C(CN1C(=O)COc2ccc(S(=O)(=O)N3CCCCCC3)cc21)NCc1ccc(F)cc1	none
Cc1ccc(NC(=O)Cn2ncc(Cl)c(Cl)c2=O)cc1S(=O)(=O)N1CCCCC1	none (no result: VIM-2 inhibitor, IMP-1 inh-1)
CCOC(=O)N1CCN(C(=O)COC(=O)c2ccccc2NCCO)CC1	none (no result: VIM-2 inhibitor, IMP-1 inh-1)
O=C(NCCCN1CCOCC1)c1ccc(NS(=O)(=O)c2ccccc2)cc1	none
O=C(O)c1cccnc1C(=O)c1ccccc1	none (no result: VIM-2 inhibitor, IMP-1 inh-1)
CC(C)COC(=O)n1c(=O)oc2cc(S(=O)(=O)N3CCCCC3)ccc21	none
